Experimental data of several laboratories.
Lines come from different studies, so protocols differ.
SLC6A2: Sodium-dependent noradrenaline transporter (SLC6A2, Homo sapiens, UniProt P23975)
WNK4: Serine/threonine-protein kinase WNK4 (WNK4, Homo sapiens, UniProt Q96J92)
CECR2: Chromatin remodeling regulator CECR2 (CECR2, Homo sapiens, UniProt Q9BXF3)

With `c1ccc(CCCC2CCN(CCCn3nnnc3C(c3ccccc3)c3ccccc3)CC2)cc1` the inhibition was 84.9% (SLC6A2; transporter uptake, inhibitor; HEK293; 1 µM).
With `CCCOc1ccc(OC)c(F)c1C(=O)c1ccc(C(=O)N[C@@H]2CNC[C@H]2NC(=O)c2ccc3[nH]ncc3c2)cc1` the remaining activity was 16% (cAMP-dependent protein kinase catalytic subunit PRKX (PRKX, Homo sapiens, UniProt P51817); enzyme activity, inhibitor; 0.1 µM).
With `CC(=O)N[C@H]1CSSC[C@@H](C(=O)N[C@H](Cc2c[nH]c3ccccc23)C(N)=O)NC(=O)[C@@H](Cc2ccccc2)NC(=O)[C@H](CCCNC(=N)N)NC1=O` the Emax was 0% (Melanocortin receptor 4 (MC4R, Homo sapiens, UniProt P32245); cAMP, agonist; HEK293; 3 min).
For `Fc1ccc(C(c2ccc(F)cc2)c2nnnn2CCCCN2CCN(Cc3ccccc3)CC2)cc1`, the inhibition was 95% (SLC6A2; transporter uptake, inhibitor; HEK293; 1 µM).
For `Cc1ccc(C(=O)Nc2ccc(CN3CCN(C)CC3)c(C(F)(F)F)c2)cc1C#Cc1cnc2cccnn12`, the remaining activity was 93% (WNK4; enzyme activity, inhibitor; 23.5 nM).
With `C[S+]([O-])c1ccc(-c2nc(-c3ccncc3)c(-c3ccc(F)cc3)[nH]2)cc1` (stereo not drawn) the ΔTm was 0.89 °C (CECR2; thermal stability, DSF; 10 µM).
For `Nc1ncnc2occ(-c3ccc(NC(=O)Nc4cc(C(F)(F)F)ccc4F)cc3)c12`, the remaining signal was 17% (WNK4; cell-free assay, inhibitor; 20 µM).
With `Cc1cc2c(cc1N1C(=O)c3cccc4c(Cl)ccc(c34)C1=O)n(C)c(=O)n2C` the ΔTm was 3.5 °C (CECR2; thermal stability, DSF; 10 µM).
With `Clc1ccc(C(c2ccccc2)c2nnnn2CCCN2CCC(Cc3ccccc3)CC2)cc1` (stereo not drawn) the inhibition was 93.4% (SLC6A2; transporter uptake, inhibitor; HEK293; 1 µM).
`CNC(=O)c1cc(Oc2ccc(NC(=O)Nc3ccc(Cl)c(C(F)(F)F)c3)cc2)ccn1` has an inhibition of -8% (Serine/threonine-protein kinase Chk2 (CHEK2, Homo sapiens, UniProt O96017, R145W); enzyme activity, inhibitor; 0.3 µM).
With `CC(C)(C)c1nc2c(s1)c1nc(N)ncc1c1ccc(NS(=O)(=O)c3c(F)cccc3F)c(F)c12` the remaining activity was 89% (Mitotic checkpoint serine/threonine-protein kinase BUB1 beta (BUB1B, Homo sapiens, UniProt O60566); enzyme activity, inhibitor, radiometric; 1 µM).
`NS(=O)(=O)c1ccc(Nc2nc(-c3ccc(F)cc3)c3ccccc3n2)cc1` has a remaining binding of 79% (CECR2; binding, competition with immobilised ligand; 1 µM).
The Km of `CC(C)CCC[C@@H](C)[C@H]1CC[C@H]2[C@@H]3[C@H](O)CC4=CC(=O)CC[C@]4(C)[C@H]3CC[C@]12C` is reported as 0.505 µM (7-alpha-hydroxycholest-4-en-3-one 12-alpha-hydroxylase (Homo sapiens, UniProt Q9UNU6); enzyme activity, substrate).
`Clc1ccc(C(c2ccc(Cl)cc2)c2nnnn2CCCCN2CCN(Cc3ccccc3)CC2)cc1` has an inhibition of 79% (SLC6A2; transporter uptake, inhibitor; HEK293; 1 µM).
The inhibition of `Cc1ccc(Nc2nccc(N(C)c3ccc4c(C)n(C)nc4c3)n2)cc1S(N)(=O)=O` is reported as 44% (Serine/threonine-protein kinase Chk2 (CHEK2, Homo sapiens, UniProt O96017); enzyme activity, inhibitor; 10 µM).
